# Screening data as filed in PubChem.
# E coli WT exp: E. coli BW25113 growth inhibition, expanded screen; OD600 absorbance; AID 710; growth inhibition, % at 100 µM; 0.15% of 98,000 active;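 active = growth inhibition above about 50% at one test dose, limit read from the data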;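 note: growth measured after 20 h incubation at 37 °C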
# Phagocytosis inh: macrophage phagocytosis inhibition; J774A.1 macrophage IgG-bead phagocytosis, imaging; inhibition, % at 5 µM; 0.07% of 110,000 active; AID 1029;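 active = inhibition above the mean of the plate negative controls plus 5 SD, cut at about 13% in these data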;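 note: phagocytic index as fraction of beads internalized from green versus red external bead signal; plate controls were DMSO negative control for no effect and cytochalasin-D positive control for full effect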
# CD11b adhes enh: CD11b/CD18-fibrinogen binding enhancement | P05107+P11215 | K562 CD11b/CD18 adhesion to fibrinogen, ATPlite luminescence | activation, % at 10 µM | 0.07% of 93,000 active | AID 1499;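 active = 10 µM primary screen giving 50% or more activity, confirmed by 40% or more on retest at that dose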
# CD11b adhes inh: blocks human CD11b/CD18 adhesion to fibrinogen; P05107+P11215; K562 CD11b/CD18 adhesion to fibrinogen, ATPlite luminescence; Mn2+ added to activate the integrin; inhibition, % at 10 µM; 0.54% of 93,000 active;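 active = primary inhibition of 50% or more at 10 µM, then 40% or more on retest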
# tolC growth inh: growth inhibitors of E. coli BW25113 tolC mutant | OD615 | AID 573 | 2.2% of 65,000 active | growth inhibition, % at 10 µM (by protocol);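 active = growth inhibition at or above a cutoff equal to the mean over every tested compound plus 3 SD, cut at about 60% in these data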;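 note: growth measured after 20 h incubation at 37 °C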
#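 Test system: tolC-deleted E. coli BW25113; medium: LB with kanamycin 50 µg/mL; compound: single-point testing at 10 µM; incubation: 20 h compound exposure of bacteria at 37 °C; signal: OD at 615 nm; evaluation: growth inhibition in percent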
# The depositor's hits bear a star; nt = no result given; + = active, no number; [ ] = another dose, or the depositor's remark. This is one part of a sample in which hits are shown more often than they occur.
SMILES,E coli WT exp,Phagocytosis inh,CD11b adhes enh,CD11b adhes inh,tolC growth inh
FC(F)(F)c1ccc2c(c1)nnn2C1CCN(Cc2nnnn2Cc2ccccc2)CC1,-26.0,-2.0,0.2,29.8,63.5*
CCN1/C(=C\C=C\C2=[N+](CC)c3ccccc3C2(C)C)C(C)(C)c2ccccc21,55.0*,+[artifact],-6.0,97.2*,nt
CCCCCCn1c(N)c(C(=O)NCCN2CCOCC2)c2nc3ccccc3nc21,3.0,1.4,12.8,7.4,76.1*
CC1(C)N=C(c2ccccc2)[C@@H]2C(c3ccc([N+](=O)[O-])cc3)N21 (some centres undefined),nt,3.6,nt,nt,nt
CCn1nc(-c2cccs2)nc2c(=O)n(C)c(=O)nc1-2,26.0,-1.9,-0.7,62.8*,97.5*
Clc1ccc(COC(Cn2ccnc2)c2ccc(Cl)cc2Cl)c(Cl)c1 (centres undefined),nt,nt,nt,nt,100.0*
Cc1cccn2c(=O)c3c(nc12)N1CCC(Cc2ccccc2)CC1C1(C3)C(=O)N(C)C(=O)N(C)C1=O (centres undefined),-2.0,-4.7,-4.6,-6.3,67.2*
COc1cc(/C=C(/C)[N+](=O)[O-])ccc1OCc1ccccc1Cl,nt,5.2,nt,nt,nt
CCCCn1c(=O)c(C(=O)Nc2nc3ccccc3[nH]2)c(O)c2ccccc21,nt,-1.3,19.9,-4.6,-7.8
O=c1c2ccccc2nc(-c2cccs2)n1-c1ccccc1,-3.0,nt,nt,nt,nt
COc1ccc(C(Nc2ccccc2)P(=O)(Oc2ccccc2)Oc2ccccc2)cc1 (centres undefined),nt,nt,-3.3,-15.5,nt
CCC(C)C1N=C(c2ccccc2)c2cc(Cl)ccc2N(CC(=O)NCc2ccco2)C1=O (centres undefined),-4.0,-0.3,3.4,2.7,nt
CC(C)CCOC(=O)c1c(N)n(CC2CCCO2)c2nc3ccccc3nc12 (centres undefined),-2.0,1.1,1.7,nt,60.5*
N=c1c2c(n(Cc3ccc(Cl)cc3Cl)c3c1CCC3)CCCC2,21.0,2.7,-2.1,21.8,100.0*
CCCCCCCSc1cc(OC)c(CCNC)cc1OC,76.0*,-2.4,-1.4,36.8,nt
N=c1sc2c(n1Cc1ccccc1)CCCC2,5.0,-0.4,-4.5,4.2,-3.2
Cc1cc(C)[n+](C2C3CC4CC(C3)CC2C4)o1 (centres undefined),nt,-6.8,nt,nt,nt
CCC(=NCCc1c[nH]c2ccccc12)c1c(O)n(C)c(=O)n(C)c1=O,-3.0,-0.2,-5.1,78.6*,nt
COc1cc(/C=C/C(=O)c2c(O)n(CCc3ccccc3)c(=O)[nH]c2=O)ccc1O,nt,-1.3,-0.1,15.7,nt
Cc1ccc(Cn2cc(C=O)c(-c3ccc(C)cc3)n2)cc1,nt,-3.1,nt,nt,nt
CC(C)OP(=O)(OC(C)C)C(O)c1ccccc1F (centres undefined),nt,-6.5,4.0,6.2,nt
Cc1ccccc1C1=NCC(=O)N(CC(=O)NCc2ccco2)c2sc3c(c21)CCCC3,-1.0,0.1,8.7,10.3,61.0*
CCCCn1c(=O)c(C(=O)Nc2cnccn2)c(O)c2ccccc21,-5.0,-0.6,4.5,2.0,98.8*
CCCCCSc1cc(OC)c(CCNC)cc1OC,3.0,0.4,7.4,5.3,nt
Cc1cccc(OP(=O)(Oc2ccccc2)OC(c2ccccc2)C(F)(F)F)c1 (centres undefined),nt,2.0,nt,nt,nt
CCOC(=O)C1=C(N)OC2=C(C(=O)CCC2)C12C(=O)N1c3c(ccc(C)c32)C(C)=CC1(C)C (centres undefined),-5.0,nt,nt,nt,70.0*
